Assays:
[1] = Cytotoxicity against human KB-3-1 cells assessed as cell survival after 24 hrs by MTT assay; type: functional, cell-based; conditions: KB 3-1, 24 h
Method in brief: (§1)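 Cells in log phase, in DMEM with 10% heat-inactivated FBS, seeded in triplicate. After 24 h adherence, they were exposed to graded doses for 24 h, then to MTT for 3 h. Formazan was dissolved in DMSO and read at 570 nm. IC50 is the concentration giving 50% survival. Three independent experiments, mean ± SEM.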

J774 [2] = assay: Cytotoxicity against mouse J774 cells assessed as cell survival after 24 hrs by MTT assay; type: cell-based; conditions: J774, 24 h; method in brief: as §1
J774 [3] = assay: Antiinflammatory activity in mouse J774 cells assessed as inhibition of LPS-induced NO production after 24 hrs by Griess method; type: functional, cell-based; conditions: J774, 24 h
J774 [4] = assay: Selectivity index, ratio of IC50 for mouse J774 cells to IC50 for human KB-3-1 cells; type: functional
Method in brief: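 SI is the IC50 from the J-774 MTT assay divided by the IC50 from the KB-3-1 MTT assay, with both IC50 values from the 24 h assays.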

[5] = Solubility of the compound in DMSO; type: physicochemical

Structure (SMILES) | IC50 (J774 [3]) | solubility [5] | IC50 [1] | IC50 (J774 [2]) | Ratio IC50 (J774 [4])
COC(=O)[C@]1(C)C=C2C3=CC(=O)[C@@H]4[C@@]5(C)C=C(C#N)C(=O)C(C)(C)[C@@H]5CC[C@@]4(C)[C@]3(C)CC[C@@]2(C)CC1 | 5.6 µM | – | 4 µM | 7 µM | 1.8
COC(=O)[C@@]1(C)CC[C@]2(C)CC[C@]3(C)C(=CC[C@@H]4[C@@]5(C)CC(C#N)=C(O)C(C)(C)[C@@H]5CC[C@]43C)[C@@H]2C1 | 8 µM | – | 80 µM | > 100 µM | >1.3
COC(=O)[C@@]1(C)CC[C@]2(C)CC[C@]3(C)C(=CC[C@@H]4[C@@]5(C)CC[C@H](O)C(C)(C)[C@@H]5CC[C@]43C)[C@@H]2C1 | – | Insoluble | – | – | –
COC(=O)[C@@]1(C)CC[C@]2(C)CC[C@]3(C)[C@H](C(=O)C=C4[C@@]5(C)C=C(C#N)C(=O)C(C)(C)[C@@H]5CC[C@]43C)[C@@H]2C1 | 0.11 µM | – | 0.3 µM | 3.32 µM | 11
COC(=O)[C@]1(C)C=C2C3=CC(=O)[C@@H]4[C@@]5(C)CC[C@H](O)C(C)(C)[C@@H]5CC[C@@]4(C)[C@]3(C)CC[C@@]2(C)CC1 | > 100 µM | – | – | > 100 µM | –
COC(=O)[C@@]1(C)CC[C@]2(C)CC[C@]3(C)C(=CC[C@@H]4[C@@]5(C)Cc6cnoc6C(C)(C)[C@@H]5CC[C@]43C)[C@@H]2C1 | 12.4 µM | – | > 100 µM | > 100 µM | –
COC(=O)[C@@]1(C)CC[C@]2(C)CC[C@]3(C)C(=CC(=O)[C@@H]4[C@@]5(C)CC[C@H](O)C(C)(C)[C@@H]5CC[C@]43C)[C@@H]2C1 | > 100 µM | – | > 100 µM | > 100 µM | –
COC(=O)[C@@]1(C)CC[C@]2(C)CC[C@]3(C)C(=CC[C@@H]4[C@@]5(C)C/C(=C\O)C(=O)C(C)(C)[C@@H]5CC[C@]43C)[C@@H]2C1 | 10.5 µM | – | 40 µM | > 100 µM | >2.5
COC(=O)[C@@]1(C)CC[C@]2(C)CC[C@]3(C)C(=CC(=O)[C@@H]4[C@@]5(C)C=C(C#N)C(=O)C(C)(C)[C@@H]5CC[C@]43C)[C@@H]2C1 | 2 µM | – | 20 µM | > 100 µM | >5
COC(=O)[C@@]1(C)CC[C@]2(C)CC[C@]3(C)[C@H](C(=O)C[C@@H]4[C@@]5(C)CCC(=O)C(C)(C)[C@@H]5CC[C@]43C)[C@@H]2C1 | 23.4 µM | – | 25.2 µM | > 100 µM | >3.9
COC(=O)[C@@]1(C)CC[C@]2(C)CC[C@]3(C)C(=CC[C@@H]4[C@@]5(C)CCC(=O)C(C)(C)[C@@H]5CC[C@]43C)[C@@H]2C1 | – | Insoluble | – | – | –

Continued, in another order:

IC50 (J774 [3]) | solubility [5] | Structure (SMILES) | IC50 [1] | IC50 (J774 [2]) | Ratio IC50 (J774 [4])
16.3 µM | – | COC(=O)[C@]1(C)C=C2C3=CC(=O)[C@@H]4[C@@]5(C)CCC(=O)C(C)(C)[C@@H]5CC[C@@]4(C)[C@]3(C)CC[C@@]2(C)CC1 | – | 20.1 µM | –
2.8 µM | – | COC(=O)[C@@]1(C)CC[C@]2(C)CC[C@]3(C)[C@H](C(=O)C[C@@H]4[C@@]5(C)C=C(C#N)C(=O)C(C)(C)[C@@H]5CC[C@]43C)[C@@H]2C1 | 5.5 µM | > 100 µM | >18.2
59.4 µM | – | COC(=O)[C@@]1(C)CC[C@]2(C)CC[C@]3(C)[C@H](C(=O)C[C@@H]4[C@@]5(C)CC[C@H](O)C(C)(C)[C@@H]5CC[C@]43C)[C@@H]2C1 | 6.8 µM | 56.1 µM | 8.3
– | Insoluble | COC(=O)[C@@]1(C)CC[C@]2(C)CC[C@]3(C)C(=CC[C@@H]4[C@@]5(C)C=C(C#N)C(=O)C(C)(C)[C@@H]5CC[C@]43C)[C@@H]2C1 | – | – | –
29.6 µM | – | COc1ccc2c(c1)c(CC(=O)O)c(C)n2C(=O)c1ccc(Cl)cc1 [INDOMETHACIN] | – | > 100 µM | –
14.5 µM | – | COC(=O)[C@]1(C)C=C2C3=CC(=O)[C@@H]4[C@@]5(C)C/C(=C/O)C(=O)C(C)(C)[C@@H]5CC[C@@]4(C)[C@]3(C)CC[C@@]2(C)CC1 | – | 13.4 µM | –
